Assay results taken from article PMC7614232 (Organic & biomolecular chemistry, 2022).
Like-named read-outs stand apart in the source and are kept apart here.

Legend:
Assay type in all cases: biochemical
[1] = biological target: T1, GMIIb (Golgi α-mannosidase) (Drosophila melanogaster, UniProt Q9VF33); test: α-mannosidase inhibition assay with pNP-Man, GMIIb; conditions: for SI^a = IC50(LManII)/IC50(GMIIb): selectivity index
T1 sequence (Q9VF33 31-1249): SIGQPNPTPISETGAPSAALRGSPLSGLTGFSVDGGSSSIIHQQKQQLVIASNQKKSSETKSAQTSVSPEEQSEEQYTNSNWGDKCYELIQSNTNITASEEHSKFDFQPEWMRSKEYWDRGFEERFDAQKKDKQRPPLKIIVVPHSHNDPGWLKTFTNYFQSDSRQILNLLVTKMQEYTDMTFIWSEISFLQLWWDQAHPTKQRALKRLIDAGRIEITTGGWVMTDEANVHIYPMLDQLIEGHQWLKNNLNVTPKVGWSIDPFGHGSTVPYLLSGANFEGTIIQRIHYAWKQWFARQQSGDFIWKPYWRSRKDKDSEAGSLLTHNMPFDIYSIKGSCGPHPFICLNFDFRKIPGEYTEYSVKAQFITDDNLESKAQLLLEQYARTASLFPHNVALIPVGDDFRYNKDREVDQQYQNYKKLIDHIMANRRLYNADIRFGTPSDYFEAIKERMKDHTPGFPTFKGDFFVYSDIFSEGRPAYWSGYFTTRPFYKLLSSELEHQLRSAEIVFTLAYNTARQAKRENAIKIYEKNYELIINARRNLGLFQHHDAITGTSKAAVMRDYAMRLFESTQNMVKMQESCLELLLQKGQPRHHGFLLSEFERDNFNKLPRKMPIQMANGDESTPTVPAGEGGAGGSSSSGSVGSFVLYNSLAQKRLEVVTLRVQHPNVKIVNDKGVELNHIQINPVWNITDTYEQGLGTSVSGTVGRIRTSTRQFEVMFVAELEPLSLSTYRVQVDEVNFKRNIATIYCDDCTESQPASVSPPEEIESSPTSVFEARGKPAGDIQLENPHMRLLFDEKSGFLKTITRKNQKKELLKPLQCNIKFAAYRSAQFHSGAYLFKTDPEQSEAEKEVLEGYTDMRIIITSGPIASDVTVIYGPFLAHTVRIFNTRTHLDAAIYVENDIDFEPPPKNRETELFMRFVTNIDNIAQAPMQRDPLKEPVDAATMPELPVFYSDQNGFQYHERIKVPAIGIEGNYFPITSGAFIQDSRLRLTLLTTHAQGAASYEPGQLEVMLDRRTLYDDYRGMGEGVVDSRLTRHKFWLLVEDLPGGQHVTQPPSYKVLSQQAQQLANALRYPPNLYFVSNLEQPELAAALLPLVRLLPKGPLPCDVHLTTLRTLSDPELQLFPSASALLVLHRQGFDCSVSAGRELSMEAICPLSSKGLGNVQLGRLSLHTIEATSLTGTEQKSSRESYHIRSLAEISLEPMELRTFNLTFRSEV

[2] = biological target: T2, LManII (lysosomal α-mannosidase) (Drosophila melanogaster, UniProt Q9VKV1); test: α-mannosidase inhibition assay with pNP-Man, LManII; conditions: for Ki: Dixon plots, pNP-Man 0.5-4 mM
T2 sequence (Q9VKV1 25-1080): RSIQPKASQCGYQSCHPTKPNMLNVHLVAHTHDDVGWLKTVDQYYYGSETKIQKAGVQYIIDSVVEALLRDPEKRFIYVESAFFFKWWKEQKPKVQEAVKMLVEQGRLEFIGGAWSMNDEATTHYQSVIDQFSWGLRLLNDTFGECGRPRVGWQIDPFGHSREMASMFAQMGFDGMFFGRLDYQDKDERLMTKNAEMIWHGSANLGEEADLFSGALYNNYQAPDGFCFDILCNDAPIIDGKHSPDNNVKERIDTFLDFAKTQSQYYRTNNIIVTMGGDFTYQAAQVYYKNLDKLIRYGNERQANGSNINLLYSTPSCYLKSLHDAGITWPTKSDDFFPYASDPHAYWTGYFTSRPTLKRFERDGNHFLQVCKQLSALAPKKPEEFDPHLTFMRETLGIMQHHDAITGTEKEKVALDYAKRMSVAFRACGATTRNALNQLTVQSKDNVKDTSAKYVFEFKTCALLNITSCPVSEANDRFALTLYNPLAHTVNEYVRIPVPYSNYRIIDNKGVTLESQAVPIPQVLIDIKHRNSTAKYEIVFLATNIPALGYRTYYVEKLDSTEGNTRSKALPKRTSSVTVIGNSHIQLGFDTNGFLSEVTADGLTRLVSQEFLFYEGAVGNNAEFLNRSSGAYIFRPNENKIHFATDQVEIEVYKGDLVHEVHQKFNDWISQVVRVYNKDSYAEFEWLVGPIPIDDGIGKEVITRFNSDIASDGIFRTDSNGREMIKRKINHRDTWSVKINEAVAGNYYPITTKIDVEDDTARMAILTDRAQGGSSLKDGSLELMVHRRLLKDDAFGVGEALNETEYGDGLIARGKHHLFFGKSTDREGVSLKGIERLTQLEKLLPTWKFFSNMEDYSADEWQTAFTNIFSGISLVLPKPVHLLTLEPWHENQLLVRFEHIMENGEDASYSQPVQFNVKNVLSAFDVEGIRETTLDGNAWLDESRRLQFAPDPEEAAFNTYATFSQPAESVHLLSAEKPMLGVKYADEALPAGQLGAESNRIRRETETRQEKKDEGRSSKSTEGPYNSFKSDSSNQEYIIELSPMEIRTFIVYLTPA
In short: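 Recombinant Drosophila lysosomal α-mannosidase, isolated and purified, assayed in 50 mM acetate buffer at pH 5.2. Compound (50 mM DMSO solution diluted in water) preincubated with enzyme 5 min at rt before pNP-Man was added. Incubated 1-2 h at 37 °C, stopped with 0.5 M sodium carbonate, p-nitrophenol read at 405 nm. […] Three independent experiments in duplicate.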

[3] = system: Golgi-type mannosidases (GMIIb and AMAN-2); test: inhibition of and selectivity toward Golgi-type mannosidases, stated jointly; conditions: IC50(LManII)/IC50(GMIIb) or IC50(JBMan)/IC50(AMAN-2)
[4] = read-out: IC50 GMIIb, 2 mM pNP-Man, pH 6.0
[5] = read-out: Ki GMIIb, Dixon plots, pNP-Man 0.5-4 mM, pH 6.0
[6] = read-out: IC50 LManII, 2 mM pNP-Man, pH 5.2

For Cl.N=C(N)NCc1ccc(CN2C[C@@H](O)[C@@H](O)[C@H]2CO)cc1 [Compound 9, 1,4-Dideoxy-N-4-guanidinomethylbenzyl-1,4-imino-d-lyxitol hydrochloride], the IC50 [1, 4] was 2.4 ± 0.1 µM, the Ki [1, 5] was 0.83 µM and the “SI^a = IC50(LManII)/IC50(GMIIb)” value [1] was 142. The IC50 [2, 6] was 340 ± 35 µM and the Ki ([2]; read-out: Ki LManII, pH 5.2) was 165 µM.

For Cl.N=C(N)CCCCCCCCCN1C[C@@H](O)[C@@H](O)[C@H]1CO [Compound 26, N-(9-amidinononyl)-1,4-dideoxy-1,4-imino-d-lyxitol hydrochloride], the IC50 [1] was 0.19 ± 0.02 µM, the Ki [1] was 0.04 µM and the “SI^a = IC50(LManII)/IC50(GMIIb)” value [1] was 35. It also gave an IC50 [2] of 6.7 ± 1.2 µM and a Ki ([2]; Ki LManII, pH 5.2) of 3.2 µM.

With OC[C@@H]1[C@H](O)[C@H](O)CN1Cc1ccccc1 [Compound 4, N-Benzyl-1,4-dideoxy-1,4-imino-d-lyxitol] the IC50 [1] was 11 ± 1.3 µM, the “SI^a = IC50(LManII)/IC50(GMIIb)” value [1] was 61 and the IC50 [2] was 675 ± 67 µM.

OC[C@@H]1[C@H](O)[C@H](O)CN1Cc1ccc2ccccc2c1 [Compound 17, 1,4-Dideoxy-1,4-imino-N-(naphthalen-2-ylmethyl)-d-lyxitol] was tested, and the IC50 [1, 4] was 7.6 ± 1.1 µM, the IC50 ([1]; read-out: IC50 GMIIb, 2 mM pNP-Man, pH 6.0, listed as N-2-naphtylmethyl) was 2.4 µM and the “SI^a = IC50(LManII)/IC50(GMIIb)” value [1] was 111. For the same compound, the IC50 [2, 6] was 845 ± 170 µM and the “selectivity index (SI) toward Golgi-type enzymes” value [3] was > 100.

With CCCCCCCCCCCCN1C[C@@H](O)[C@@H](O)[C@H]1CO [Compound 21, 1,4-Dideoxy-N-dodecyl-1,4-imino-d-lyxitol] the IC50 [1] was 0.4 ± 0.05 µM, the “SI^a = IC50(LManII)/IC50(GMIIb)” value [1] was 30 and the IC50 [2] was 11.8 ± 1.2 µM.

With OCC1C(O)C(O)CN1Cc1ccc(I)cc1 (stereo not drawn) [Compound 16, 1,4-Dideoxy-1,4-imino-N-4-iodobenzyl-d-lyxitol] the IC50 [1, 4] was 4.4 ± 0.2 µM, the “SI^a = IC50(LManII)/IC50(GMIIb)” value [1] was 105 and the IC50 [2, 6] was 460 ± 53 µM.

Work on OCC1C(O)C(O)CN1CCc1cccc2ccccc12 (stereo not drawn) [Compound 18, 1,4-Dideoxy-1,4-imino-N-(2-(naphthalen-1-yl)ethyl)-d-lyxitol] yielded an IC50 [1, 4] of 0.45 ± 0.08 µM, a Ki [1, 5] of 0.16 µM and a Ki ([1]; read-out: Ki(GMIIb)) of 0.15 µM. The “SI^a = IC50(LManII)/IC50(GMIIb)” value [1] was 27, the IC50 [2, 6] was 12 ± 1.3 µM and the Ki ([2]; read-out: Ki LManII, pH 5.2) was 3.9 µM.

In the case of OC[C@@H]1[C@H](O)[C@H](O)CN1CC1CCOCC1 [Compound 20], the IC50 [1, 4] is reported as 15.5 ± 0.5 µM, the “SI^a = IC50(LManII)/IC50(GMIIb)” value [1] is reported as 63 and the IC50 [2, 6] is reported as 980 ± 102 µM.

OC[C@@H]1[C@H](O)[C@H](O)CN1CC1CCCCC1 [Compound 19, N-Cyclohexylmethyl-1,4-dideoxy-1,4-imino-d-lyxitol] was tested, and the IC50 [1] was 3.5 ± 0.3 µM, the “SI^a = IC50(LManII)/IC50(GMIIb)” value [1] was 54 and the IC50 [2] was 190 ± 53 µM.

Cl.N=C(N)NCCCCCCCCCCN1C[C@@H](O)[C@@H](O)[C@H]1CO [Compound 25, 1,4-Dideoxy-N-(10-guanidinodecyl)-1,4-imino-d-lyxitol hydrochloride] was tested, and the IC50 [1] was 0.45 ± 0.1 µM, the “SI^a = IC50(LManII)/IC50(GMIIb)” value [1] was 18 and the IC50 [2] was 8.3 ± 2.1 µM.
